Structures are written as SMILES.

The first test deals with T1, Corticotropin-releasing factor receptor 1 (Rattus norvegicus, UniProt P35353).
T1 sequence (P35353 whole entry): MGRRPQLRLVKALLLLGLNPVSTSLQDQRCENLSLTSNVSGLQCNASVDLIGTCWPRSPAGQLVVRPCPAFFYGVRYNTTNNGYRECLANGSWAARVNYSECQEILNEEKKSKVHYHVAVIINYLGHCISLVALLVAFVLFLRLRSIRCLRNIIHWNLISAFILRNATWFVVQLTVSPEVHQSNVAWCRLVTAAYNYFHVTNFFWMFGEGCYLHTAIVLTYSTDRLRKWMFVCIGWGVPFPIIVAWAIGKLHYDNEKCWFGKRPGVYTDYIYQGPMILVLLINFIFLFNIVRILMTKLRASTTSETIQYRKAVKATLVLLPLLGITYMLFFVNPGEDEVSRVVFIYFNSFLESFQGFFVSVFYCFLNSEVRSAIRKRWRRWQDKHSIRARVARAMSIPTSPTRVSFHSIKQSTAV
Description: Inhibition of [125I]- Ovine CRF binding to rat frontal cortex corticotropin releasing factor 1 receptor.
Details: not given
Type of test: tissue-based. In a few lines:
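Frozen rat frontal cortex homogenate (25 μg/well) in 50 mM HEPES pH 7.0 with 10 mM MgCl₂, 2 mM EGTA, protease inhibitors, 0.005% Triton X-100, bacitracin and 0.1% ovalbumin. Bound ligand collected by filtration on PEI-treated filters and gamma counted. Nonspecific binding defined with 1 μM DMP696.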
For `CCCC(CCC)n1c(CC)nc2c1C(=O)N(C)C(C)N2c1ccc(Cl)cc1Cl` (stereo not drawn), the IC50 (commonly the point on the concentration scale where inhibition reaches its midpoint) was 383 nM.
`CCCC(CCC)n1c(CC)nc2c1C(=O)N(C)CN2c1ccc(Cl)cc1` yielded an IC50 of 173 nM.
Same read-out and setting: in the case of `CCc1nc2c(n1C(CC)C(C)C)C(=O)N(C)CN2c1ccc(Cl)cc1Cl` (stereo not drawn) it was 51 nM.
Same read-out and setting: the result for `CCc1nc2c(n1C(CC)C1CC1)C(=O)N(C)CN2c1ccc(OC)cc1Cl` (stereo not drawn) reads 113 nM; that for `CCc1nc2c(n1Cc1ccccc1C)C(=O)N(C)CN2c1ccc(Cl)cc1Cl`, 458 nM.
On the same count and under the same terms, the result for `CCc1nc2c(n1C(C)C1CCC1)C(=O)N(C)CN2c1ccc(Cl)cc1Cl` (stereo not drawn) reads 26 nM; that for `CCc1nc2c(n1C(CC)C1CC1)C(=O)N(C)CN2c1ccc(Cl)cc1Cl` (stereo not drawn), 14 nM; that for `CCCC(CCC)n1c(CC)nc2c1C(=O)N(C)C(CC)N2c1ccc(Cl)cc1Cl` (stereo not drawn), 626 nM.
The molecule `CCCC(CCC)n1c(CC)nc2c1C(=O)N(C)CN2c1c(C)cc(C)cc1C` yielded an IC50 of 22 nM. This IC50 lies about 28-fold lower than the previous one.
`CCCC(CCC)n1c(CC)nc2c1c(=O)n(C)c(=O)n2-c1ccc(Cl)cc1Cl` registered a half-maximal inhibitory concentration (IC50) of 75 nM.
Still for that read-out and setting: in the case of `CCc1nc2c(n1Cc1ccc(OC)cc1)C(=O)N(C)CN2c1ccc(Cl)cc1Cl` it was 456 nM; in that of `CCCC(CCC)n1c(CC)nc2c1C(=O)N(C)CN2c1ccc(C(C)C)cc1Cl`, 50 nM.
`CCCC(CCC)n1c(CC)nc2c1C(=O)N(C)CN2c1ccc(Cl)cc1Cl` returned an IC50 of 5.4 nM. This IC50 is about 9.3-fold lower than that of the molecule before.
For `CCc1nc2c(n1C(CC)C(C)C)C(=O)N(C)CN2c1ccc(C(C)C)cc1Cl` (stereo not drawn), the IC50 was determined as 555 nM. This IC50 lies about 100-fold higher than the previous one.
Same read-out and setting: the result for `CCc1nc2c(n1Cc1ccc(-c3ccccc3)cc1)C(=O)N(C)CN2c1ccc(Cl)cc1Cl` reads 324 nM.
On to `CCCC(CCC)n1c(CC)nc2c1C(=O)N(C)CN2c1ccc(OC)cc1Cl`, for which the IC50 was 27 nM.
In turn, `CCc1nc2c(n1Cc1ccccc1C)C(=O)N(C)CN2c1ccc(OC)cc1Cl` registered an IC50 of 875 nM.
On the same count and under the same terms, the result for `CCCC(C1CC1)n1c(CC)nc2c1C(=O)N(C)CN2c1ccc(Cl)cc1Cl` (stereo not drawn) reads 10 nM.
The molecule `CCc1nc2c(n1C(C)C1CC1)C(=O)N(C)CN2c1ccc(Cl)cc1Cl` (stereo not drawn) registered an IC50 of 55 nM.
On to `CCc1nc2c(n1C(CC)CC)C(=O)N(C)CN2c1ccc(Cl)cc1Cl`, for which the IC50 came to 112 nM. Against the preceding molecule, the IC50 is about 2-fold higher.
On the same count and under the same terms, the result for `CCCC(COC)n1c(CC)nc2c1C(=O)N(C)CN2c1ccc(Cl)cc1Cl` (stereo not drawn) reads 43 nM.
Take `CCCC(C)n1c(CC)nc2c1C(=O)N(C)CN2c1ccc(Cl)cc1Cl` (stereo not drawn): the IC50 came out at 52 nM.
Regarding `CCCCC(CC)n1c(CC)nc2c1C(=O)N(C)CN2c1ccc(Cl)cc1Cl` (stereo not drawn), the IC50 stood at 18 nM.
In turn, `CCc1nc2c(n1COCc1ccccc1)C(=O)N(C)CN2c1ccc(Cl)cc1Cl` returned an IC50 of 860 nM.
Molecule `CCc1nc2c(n1C(C1CC1)C1CC1)C(=O)N(C)CN2c1ccc(Cl)cc1Cl` returned an IC50 of 6 nM.
Take `CCCC(CCC)n1cnc2c1C(=O)N(C)CN2c1ccc(Cl)cc1Cl`: the IC50 is 898 nM. Compared with the last molecule, the IC50 is about 150-fold higher.

System in a further test: not listed separately
Description: Inhibition of CRF-stimulated cAMP production in human Y-79 retinoblastoma cells. The format is functional, cell-based. The note with it: Y79. In a few lines:
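Human Y-79 retinoblastoma cells, 20 000/well in HBSS with 2 mM CaCl₂, 5 mM MgCl₂, 20 mM HEPES and 1 mM IBMX. Antagonist (typically 0.01–10 000 nM) preincubated 30 min at 37 °C, then 1 nM CRF added for 30 min at 37 °C. cAMP read by HTRF against a cAMP standard curve. Percent inhibition of CRF-induced cAMP determined in triplicate; basal cAMP without CRF also measured.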
Background: Cyclic AMP is a second messenger, typically raised through Gs and lowered through Gi signalling.
Molecule `CCCC(CCC)n1c(CC)nc2c1C(=O)N(C)CN2c1ccc(Cl)cc1Cl` gave an IC50 of 24.2 nM.
On to `CCc1nc2c(n1C(C1CC1)C1CC1)C(=O)N(C)CN2c1ccc(Cl)cc1Cl`, for which the IC50 turned out to be 14.4 nM.

Values taken from ChEMBL document CHEMBL1138750, “Design, synthesis, and biological evaluation of 1,2,3,7-tetrahydro-6h-purin-6-one and 3,7-dihydro-1h-purine-2,6-dione derivatives as corticotropin-releasing factor(1) receptor antagonists” (J Med Chem, 2004).
